Assay results from different studies.
Each line is one published result; the experiments were not run side by side.
Organism: Staphylococcus aureus
Effect on: microbial growth

| SMILES | test | test system | setting | MIC |
| --- | --- | --- | --- | --- |
| CCN(CC)CCNC(=O)c1c(C)[nH]c(/C=C2\C(=O)Nc3ccc(F)cc32)c1C |  | NCTC8325 |  | > 30 µM |
| CC(C)Oc1c(NC(=O)c2ccc(NC(=O)[C@H](CC(N)=O)NC(=O)c3ccc(NC(=O)CCc4ccc(C#N)cc4)cc3)cc2)ccc(C(=O)Nc2ccc(C(=O)O)cc2)c1O |  | ATCC29213 |  | > 64 µg/mL |
| Clc1ccc(-c2nc3ccccc3[nH]2)c(Cl)c1 | broth dilution | ATCC29213 MSSA |  | 128 µg/mL |
| CN[C@H](CC(C)C)C(=O)N[C@H]1C(=O)N[C@@H](CC(N)=O)C(=O)N[C@H]2C(=O)N[C@H]3C(=O)N[C@H](C(=O)N[C@H](C(=O)O)c4cc(O)cc(O)c4-c4cc3ccc4O)[C@H](O)c3ccc(c(Cl)c3)Oc3cc2cc(c3O[C@@H]2O[C@H](CO)[C@@H](O)[C@H](O)[C@H]2O[C@H]2C[C@](C)(N)[C@H](O)[C@H](C)O2)Oc2ccc(cc2Cl)[C@H]1O |  | 10 |  | 2.2 µg/mL |
| CC(C)Oc1c(NC(=O)c2ccc(NC(=O)[C@H](CC(N)=O)NC(=O)c3ccc(C#Cc4ccc(C#N)cc4)cc3)cc2)ccc(C(=O)Nc2ccc(C(=O)O)cc2)c1O |  | ATCC29213 |  | ≤ 0.03 µg/mL |
| C=CC1(C)CC(OC(=O)CSCCCCCN(C)C)C2(C)C(C)CCC3(CCC(=O)C32)C(C)C1O (stereo not shown) |  |  |  | 0.5 µg/mL |
| CCCCCCC#Cc1cncc(-c2nnc(SCc3ccc(Cl)cc3)n2C)c1 |  | MRSA | drug-resistant strain | ≥ 20 µg/mL |
| O=[N+]([O-])c1cnc2ccccc2c1O |  |  |  | > 128 µg/mL |
| C/C=C(\C)c1cc(OC(=O)c2c(O)c(C)c(O)c(Cl)c2/C(C)=C/C)c(C)c(O)c1C(=O)O | broth dilution | MRSA |  | 64 µg/mL |
| Cc1cc(Nc2nc(N[C@@H](C)c3ccc(F)cc3)c(C#N)cc2F)n[nH]1 |  | NCTC8325 |  | 30 µM |
| Cc1ccc(NCc2ccc(Oc3ccccn3)cc2)cc1 |  |  |  | 1.8 µg/mL |
| CCOc1cc(-c2nc3ccccc3[nH]2)ccc1O | broth dilution | ATCC29213 MSSA |  | 128 µg/mL |
| COc1c(C)c(OC(=O)c2ccccc2)c(C)c(O)c1C(=O)/C=C/c1ccccc1 | broth dilution | ATCC25923 |  | 5000 µg/mL |
| Fc1ccc(NCc2ccc(Oc3ccccn3)cc2)cc1 |  |  |  | 1.8 µg/mL |
| CCOc1ccc(-c2nc3ccccc3n2Cc2ccccc2)cc1 | broth dilution | ATCC29213 MSSA |  | 64 µg/mL |
| CC(C)Oc1c(NC(=O)c2ccc(NC(=O)[C@H](CC(N)=O)NC(=O)c3ccc(NC(=O)c4cc(C#N)cn4C)cc3)cc2)ccc(C(=O)Nc2ccc(C(=O)O)cc2)c1O |  | ATCC29213 |  | 64 µg/mL |
| CC1(C)S[C@@H]2[C@H](NC(=O)[C@H](N)c3ccccc3)C(=O)N2[C@H]1C(=O)O | broth dilution | 16339 |  | 64 µg/mL |
| CO[C@H]1/C=C/O[C@@]2(C)Oc3c(C)c(O)c4c(O)c(c(/C=N/N5CCN(C)CC5)c(O)c4c3C2=O)NC(=O)/C(C)=C\C=C\[C@H](C)[C@H](O)[C@@H](C)[C@@H](O)[C@@H](C)[C@H](OC(C)=O)[C@@H]1C | broth dilution | ATCCBAA44 |  | 2 µg/mL |
| C#CCCC1(CC(=O)NC(C)C)N=N1 |  | NCTC8325 |  | > 100 µM |
| Cc1ccc(C)n1-c1ccc(-c2nnc(-c3ccc(O)cc3)[nH]2)cc1 | broth dilution | ATCC11632 | 18 h | 8 µg/mL |

| SMILES | test | test system | setting | MIC |
| --- | --- | --- | --- | --- |
| CN[C@H](CC(C)C)C(=O)N[C@H]1C(=O)N[C@@H](CC(N)=O)C(=O)N[C@H]2C(=O)N[C@H]3C(=O)N[C@H](C(=O)N[C@H](C(=O)O)c4cc(O)cc(O)c4-c4cc3ccc4O)[C@H](O)c3ccc(c(Cl)c3)Oc3cc2cc(c3O[C@@H]2O[C@H](CO)[C@@H](O)[C@H](O)[C@H]2O[C@H]2C[C@](C)(N)[C@H](O)[C@H](C)O2)Oc2ccc(cc2Cl)[C@H]1O | broth dilution | ATCC29213 |  | 1 µg/mL |
| COC(=O)/C(C#N)=C1\Nc2ccccc2O1 |  |  |  | > 128 µg/mL |
| Cc1ccc2nc(-c3ccc([N+](=O)[O-])cc3)n(Cc3ccccc3)c2c1 | broth dilution | ATCC29213 MSSA |  | 8 µg/mL |
| O=C(Cc1ccc(O)c(O)c1)NCCCCCCCC[P+](c1ccccc1)(c1ccccc1)c1ccccc1.[Br-] | broth dilution | ATCC43300 MRSA | 18 h | > 32 µg/mL |
| O=C1NC(=S)S/C1=C\c1ccc(-c2ccc(N(c3ccccc3)c3ccccc3)cc2)c2ccccc12 | broth dilution | ATCC6538 |  | 500 µg/mL |
| O=C(Nc1ccc(Cl)c(C(F)(F)F)c1)Nc1cccc2c1OC(F)(F)O2 |  | NCTC8325 |  | 0.5 µM |
| O=C1NN=C(N=Cc2ccc(O)c(O)c2)C1=NNn1c(-c2ccccc2)nc2ccccc2c1=O | broth dilution |  | 24 h | 107 µM |
| C/C(=C\c1ccc(O)cc1)C(=O)Nc1ccc(C(=O)N[C@@H](CC(N)=O)C(=O)Nc2ccc(C(=O)Nc3ccc(C(=O)Nc4ccc(C(=O)O)cc4)c(O)c3OC(C)C)cc2)cc1 |  | ATCC29213 |  | 0.25 µg/mL |
| C/C=C(\C)c1cc(O)c(C)c(OC(=O)c2c(C)cc(O)c(Cl)c2O)c1 | broth dilution | 6917 |  | 32 µg/mL |
| CO[C@H]1[C@H](O[C@H]([C@H]2O[C@@H](n3ccc(=O)[nH]c3=O)[C@H](O)[C@@H]2O)[C@H](NCCCNC(=O)[C@@H](NC(=O)[C@@H](NC(=O)N[C@H](C(=O)O)C(C)C)[C@@H]2CCNC(=N)N2)[C@@H](O)C(C)C)C(=O)O)O[C@H](CN)[C@H]1O |  | NEWMAN |  | > 32 µg/mL |
| O=C1NC(=O)/C(=C\c2ccc3nccnc3c2)S1 |  | NCTC8325 |  | > 30 µM |
| C=CCn1c(-c2ccc(Cl)c(Cl)c2)nc2ccccc21 | broth dilution | ATCC29213 MSSA |  | 64 µg/mL |
| O=C1C=CC(=O)c2c1ccc1c2[nH]c2ccccc21 |  | ATCC29213 |  | 4 µg/mL |
| CC(C)Oc1c(NC(=O)c2ccc(NC(=O)[C@H](CC(N)=O)NC(=O)c3cccc(-c4cccc(C#N)c4)c3)cc2)ccc(C(=O)Nc2ccc(C(=O)O)cc2)c1O |  | ATCC29213 |  | > 64 µg/mL |
| O=C(C[n+]1cc(-c2ccc(Cl)cc2)n2c1CCC2)Nc1ccc(Cl)c(Cl)c1 |  |  |  | 4 µg/mL |
| CC(C)(O/N=C(\C(=O)N[C@@H]1C(=O)N2C(C(=O)[O-])=C(C[n+]3ccccc3)CS[C@H]12)c1csc(N)n1)C(=O)O |  | MRSA | 18 h | > 128 µg/mL |
| COC(=O)c1ccc2c(C(=Nc3ccc(N(C)C(=O)CN4CCN(C)CC4)cc3)c3ccccc3)c(O)[nH]c2c1 |  | NCTC8325 |  | > 30 µM |
| C/C=C(\C)c1cc(O)c(C)c(OC(=O)c2c(C)c(Cl)c(O)c(Cl)c2O)c1 | broth dilution | 745524 |  | 4 µg/mL |
| COc1c(C)c(OS(=O)(=O)c2ccc3ccccc3c2)c(C)c(OS(=O)(=O)c2ccc3ccccc3c2)c1C(=O)/C=C/c1ccccc1 | broth dilution | ATCC25923 |  | 5000 µg/mL |
| Cc1cc(Cl)cc2sc(N(CCCn3ccnc3)C(=O)c3ccco3)nc12 |  | ATCC25923 |  | 2.6 µM |

| SMILES | test | test system | setting | MIC |
| --- | --- | --- | --- | --- |
| CN[C@H](CC(C)C)C(=O)N[C@H]1C(=O)N[C@@H](CC(N)=O)C(=O)N[C@H]2C(=O)N[C@H]3C(=O)N[C@H](C(=O)N[C@H](C(=O)O)c4cc(O)cc(O)c4-c4cc3ccc4O)[C@H](O)c3ccc(c(Cl)c3)Oc3cc2cc(c3O[C@@H]2O[C@H](CO)[C@@H](O)[C@H](O)[C@H]2O[C@H]2C[C@](C)(N)[C@H](O)[C@H](C)O2)Oc2ccc(cc2Cl)[C@H]1O |  | ATCC25923 |  | 0.39 µg/mL |
| CNc1cccc2cc(C(=O)Nc3ccc(C(=O)O)cc3)c(=O)[nH]c12 |  | ATCC29213 |  | 16 µg/mL |
| NC[C@H]1O[C@H](O[C@H]2[C@H](O)[C@@H](O[C@H]3O[C@H](CO)[C@@H](O)[C@H](N)[C@H]3O)[C@H](N)C[C@@H]2N)[C@H](N)C[C@@H]1O |  | 129 | clinical isolate | > 100 µM |
| O=C(CCCCCCCCCC[P+](c1ccccc1)(c1ccccc1)c1ccccc1)Nc1cc(O)c(O)c(O)c1.[Br-] | broth dilution | ATCC43300 MRSA | 18 h | 2 µg/mL |
| O=C(O)CN1C(=O)/C(=C/c2c3ccccc3c(-c3ccc(N(c4ccccc4)c4ccccc4)cc3)c3ccccc23)NC1=S | broth dilution | ATCC25923 |  | > 1000 µg/mL |
| O=[N+]([O-])c1cccc(-c2nc3ccccc3[nH]2)c1 | broth dilution | ATCC29213 MSSA |  | 64 µg/mL |
| O=C1NC(=S)N/C1=C\c1ccc(-c2ccc(N(c3ccccc3)c3ccccc3)cc2)c2ccccc12 | broth dilution | ATCC6538 |  | > 1000 µg/mL |
| O=C1NN=C(N=Cc2ccccc2)C1=NNn1c(-c2ccccc2)nc2ccccc2c1=O | broth dilution |  | 24 h | 57.1 µM |
| O=C(O)CN1C(=O)/C(=C/c2ccc(-c3ccc(N(c4ccccc4)c4ccccc4)cc3)cc2)NC1=S | broth dilution | ATCC43300 |  | 1.95 µg/mL |
| COc1cccc(OC)c1C(=O)N[C@@H]1C(=O)N2[C@@H]1SC(C)(C)[C@@H]2C(=O)O | broth dilution | BAA1707 MRSA | drug-resistant strain | 18.8 µM |
| O=C1NC(=S)N/C1=C\c1c2ccccc2c(-c2ccc(N(c3ccccc3)c3ccccc3)cc2)c2ccccc12 | broth dilution | ATCC43300 |  | > 1000 µg/mL |
| CC(C)Oc1c(NC(=O)c2ccc(NC(=O)[C@H](CC(N)=O)NC(=O)c3ccc(NC(=O)Cc4ccc(C#N)cc4)cc3)cc2)ccc(C(=O)Nc2ccc(C(=O)O)cc2)c1O |  | ATCC29213 |  | > 64 µg/mL |
| CN[C@H](CC(C)C)C(=O)N[C@H]1C(=O)N[C@@H](CC(N)=O)C(=O)N[C@H]2C(=O)N[C@H]3C(=O)N[C@H](C(=O)N[C@H](C(=O)O)c4cc(O)cc(O)c4-c4cc3ccc4O)[C@H](O)c3ccc(c(Cl)c3)Oc3cc2cc(c3O[C@@H]2O[C@H](CO)[C@@H](O)[C@H](O)[C@H]2O[C@H]2C[C@](C)(N)[C@H](O)[C@H](C)O2)Oc2ccc(cc2Cl)[C@H]1O | broth dilution | ATCCBAA44 |  | 1 µg/mL |
| CN[C@H](CC(C)C)C(=O)N[C@H]1C(=O)N[C@@H](CC(N)=O)C(=O)N[C@H]2C(=O)N[C@H]3C(=O)N[C@H](C(=O)N[C@H](C(=O)O)c4cc(O)cc(O)c4-c4cc3ccc4O)[C@H](O)c3ccc(c(Cl)c3)Oc3cc2cc(c3O[C@@H]2O[C@H](CO)[C@@H](O)[C@H](O)[C@H]2O[C@H]2C[C@](C)(N)[C@H](O)[C@H](C)O2)Oc2ccc(cc2Cl)[C@H]1O | broth dilution | ATCC25923 |  | 0.98 µg/mL |
| C#CCCC1(CCNC(=O)c2cc(Oc3ccc(NC(=O)Nc4ccc(Cl)c(C(F)(F)F)c4)cc3)ccn2)N=N1 |  | NCTC8325 | 24 h | 10 µM |
| CSc1ccc(-c2nc3ccccc3[nH]2)cc1 | broth dilution | ATCC29213 MSSA |  | 16 µg/mL |
| Cn1cnc2c(F)c(Nc3ccc(Br)cc3Cl)c(C(=O)NOCCO)cc21 |  | NCTC8325 |  | > 30 µM |
| Cc1ccc2nc(-c3cccc([N+](=O)[O-])c3)[nH]c2c1 | broth dilution | ATCC29213 MSSA |  | 64 µg/mL |
